# The source made the active and inactive calls. The calls are words filed in the database; no cut-off is given here.
# Key:
# Trichomonas vaginalis [1] = experiment: Cytotoxicity against Trichomonas vaginalis TV-VP60 at 50 uM after 24 hrs by trypan blue exclusion assay; format: functional
# Trichomonas vaginalis [2] = experiment: Cytotoxicity against Trichomonas vaginalis TV-VP60 at 2.5 uM to 1 mM after 24 hrs by trypan blue exclusion assay; format: functional, organism-based
# Method in brief: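 Dose-response run on 5.0 × 10^5 TV-VP60 trophozoites/mL (fresh clinical isolate), concentrations 2.5 to 1000 µM, 24 h exposure, viable trophozoites counted. Vehicle control included; metronidazole 50 µM used as positive control.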
# Trichomonas vaginalis [3] = experiment: Growth inhibition of Trichomonas vaginalis TV-VP60 at 250 uM using initial inoculum of 1.0 x 10^5 trophozoites/mL; format: functional, organism-based
# Method in brief: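 Kinetic growth curve of TV-VP60 trophozoites with 250 µM present, starting from initial inocula of 1.0 × 10^5 or 5.0 × 10^4 trophozoites/mL. Untreated parasites served as control.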
# Trichomonas vaginalis [4] = experiment: Growth inhibition of Trichomonas vaginalis TV-VP60 at 250 uM using initial inoculum of 5 x 10^5 trophozoites/mL; format: functional, organism-based
# Trichomonas vaginalis [5] = experiment: Growth inhibition of Trichomonas vaginalis TV-VP60 at 250 uM treated followed by washout measured after 12 hrs growth period; format: functional, organism-based
# Method in brief: (§1)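 TV-VP60 trophozoites treated with 250 µM for 12 or 24 h, centrifuged, and the pellet reinoculated into fresh medium without alkaloid. Growth was then followed as a kinetic curve. Untreated trophozoites went through the same procedure for comparison.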
# Trichomonas vaginalis [6] = experiment: Growth inhibition of Trichomonas vaginalis TV-VP60 at 250 uM treated followed by washout measured after 48 hrs growth period; format: functional, organism-based; method in brief: as §1
# Trichomonas vaginalis [7] = experiment: Induction of striking morphological alteration in Trichomonas vaginalis TV-VP60 assessed as loss of original shape of parasites with some fissures on the surface at 250 uM after 6 hrs by scanning electron microscopic analysis; format: functional, organism-based
# Method in brief: (§2)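 Surface morphology of TV-VP60 trophozoites exposed to 250 µM for 6 h and 24 h was examined by scanning electron microscopy.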
# Trichomonas vaginalis [8] = experiment: Induction of striking morphological alteration in Trichomonas vaginalis TV-VP60 assessed as loss of original shape of parasites with some fissures on the surface at 250 uM after 24 hrs by scanning electron microscopic analysis; format: functional, organism-based; method in brief: as §2
# Trichomonas vaginalis [9] = experiment: Induction of striking morphological alteration in Trichomonas vaginalis TV-VP60 assessed as loss of original shape of parasites with some fissures on the surface at 250 uM by scanning electron microscopic analysis; format: functional, organism-based; details: TDE = time-dependent effect; method in brief: as §2
# Trichomonas vaginalis [10] = experiment: Induction of striking morphological alteration in Trichomonas vaginalis TV-VP60 assessed as pseudocysts at flagella internalization stage at 5 uM after 24 hrs by scanning electron microscopic analysis; format: functional, organism-based
# Trichomonas vaginalis [11] = experiment: Induction of striking morphological alteration in Trichomonas vaginalis TV-VP60 assessed as large peripheral vacuoles between plasma membrane and cytoplasm at 250 uM after 24 hrs by transmission electron microscopic analysis; format: functional, organism-based
# Trichomonas vaginalis [12] = experiment: Induction of striking morphological alteration in Trichomonas vaginalis TV-VP60 assessed as striate vacuolization close to nucleus at 250 uM after 24 hrs by transmission electron microscopic analysis; format: functional, organism-based
# Trichomonas vaginalis [13] = experiment: Induction of striking morphological alteration in Trichomonas vaginalis TV-VP60 assessed as hydrogenosomes on autophagic vacuoles at 250 uM after 24 hrs by transmission electron microscopic analysis; format: functional, organism-based
# Trichomonas vaginalis [14] = experiment: Induction of striking morphological alteration in Trichomonas vaginalis TV-VP60 assessed as change in size of hydrogenosomes at 250 uM after 6 to 24 hrs by transmission electron microscopic analysis; format: functional, organism-based
# Trichomonas vaginalis [15] = experiment: Induction of striking morphological alteration in Trichomonas vaginalis TV-VP60 assessed as change in shape of hydrogenosomes at 250 uM after 6 to 24 hrs by transmission electron microscopic analysis; format: functional, organism-based
# Trichomonas vaginalis [16] = experiment: Induction of striking morphological alteration in Trichomonas vaginalis TV-VP60 assessed as change in intracellular localization of hydrogenosomes at 250 uM after 6 to 24 hrs by transmission electron microscopic analysis; format: functional, organism-based
# Trichomonas vaginalis [17] = experiment: Induction of striking morphological alteration in Trichomonas vaginalis TV-VP60 assessed as effect on golgi apparatus at 250 uM after 6 hrs by transmission electron microscopic analysis; format: functional, organism-based
# Trichomonas vaginalis [18] = experiment: Induction of striking morphological alteration in Trichomonas vaginalis TV-VP60 assessed as degenerated cytoplasm matrix at 250 uM after 24 hrs by transmission electron microscopic analysis; format: functional, organism-based
# Trichomonas vaginalis [19] = experiment: Induction of striking morphological alteration in Trichomonas vaginalis TV-VP60 assessed as formation of multinucleated cells at 250 uM after 24 hrs by transmission electron microscopic analysis; format: functional, organism-based
# Trichomonas vaginalis [20] = experiment: Induction of striking morphological alteration in Trichomonas vaginalis TV-VP60 assessed as abnormal shape of nucleus at 250 uM after 24 hrs by transmission electron microscopic analysis; format: functional, organism-based
# Trichomonas vaginalis [21] = experiment: Induction of striking morphological alteration in Trichomonas vaginalis TV-VP60 assessed as effect on endoplasmic reticulum at 250 uM after 6 hrs by transmission electron microscopic analysis; format: functional, organism-based
# Trichomonas vaginalis [22] = experiment: Induction of striking morphological alteration in Trichomonas vaginalis TV-VP60 assessed as elongated nucleus at 250 uM after 24 hrs by transmission electron microscopic analysis; format: functional, organism-based
# Trichomonas vaginalis [23] = experiment: Cell cycle arrest in Trichomonas vaginalis TV-VP60 assessed as accumulation at G1 phase at 250 uM after 6 hrs using Annexin V FITC and propidium iodide staining by flow cytometry relative to control; format: functional
# Method in brief: (§3)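 TV-VP60 trophozoites (fresh clinical isolate) exposed to 250 µM for 6 h or 24 h; cell-cycle distribution measured by flow cytometry and compared with untreated trophozoites.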
# Trichomonas vaginalis [24] = experiment: Cell cycle arrest in Trichomonas vaginalis TV-VP60 assessed as accumulation at S phase at 250 uM after 6 hrs using Annexin V FITC and propidium iodide staining by flow cytometry relative to control; format: functional; method in brief: as §3
# Trichomonas vaginalis [25] = experiment: Cell cycle arrest in Trichomonas vaginalis TV-VP60 assessed as accumulation at G2 phase at 250 uM after 6 hrs using Annexin V FITC and propidium iodide staining by flow cytometry relative to control; format: functional; method in brief: as §3
# Trichomonas vaginalis [26] = experiment: Cell cycle arrest in Trichomonas vaginalis TV-VP60 assessed as accumulation at G1 phase at 250 uM after 24 hrs using Annexin V FITC and propidium iodide staining by flow cytometry relative to control; format: functional; method in brief: as §3
# Trichomonas vaginalis [27] = experiment: Cell cycle arrest in Trichomonas vaginalis TV-VP60 assessed as accumulation at S phase at 250 uM after 24 hrs using Annexin V FITC and propidium iodide staining by flow cytometry relative to control; format: functional; method in brief: as §3
# Trichomonas vaginalis [28] = experiment: Cell cycle arrest in Trichomonas vaginalis TV-VP60 assessed as accumulation at G2 phase at 250 uM after 24 hrs using Annexin V FITC and propidium iodide staining by flow cytometry relative to control; format: functional; method in brief: as §3
# Trichomonas vaginalis [29] = experiment: Induction of vacuolization formation in Trichomonas vaginalis TV-VP60 at 250 uM after 6 to 24 hrs by flow cytometry; format: functional, organism-based
# Method in brief: (§4)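 TV-VP60 trophozoites exposed to 250 µM for 6 h and 24 h. Cell size and granularity were read by flow cytometry, with granularity taken as the vacuolization rate.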
# Trichomonas vaginalis [30] = experiment: Effect on alteration in size of trophozoites in Trichomonas vaginalis TV-VP60 at 250 uM after 6 to 24 hrs by flow cytometry; format: functional, organism-based; method in brief: as §4
# Trichomonas vaginalis [31] = experiment: Induction of apoptosis in Trichomonas vaginalis TV-VP60 assessed as formation of apoptotic bodies at 250 uM after 6 to 24 hrs by flow cytometry; format: functional, organism-based
# Trichomonas vaginalis [32] = experiment: Induction of apoptosis in Trichomonas vaginalis TV-VP60 assessed as DNA fragmentation at 250 uM after 6 to 24 hrs by agarose gel electrophoresis; format: functional, organism-based
# Method in brief: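 Genomic DNA from TV-VP60 trophozoites treated with 250 µM for 6 h and 24 h was analysed by electrophoresis alongside untreated parasites.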
# Trichomonas vaginalis [33] = experiment: Induction of phosphatidylserine exposure in Trichomonas vaginalis TV-VP60 at 250 uM after 6 to 24 hrs by Annexin V-FITC staining; format: functional, organism-based
smiles,measurement,setting,value
Cc1ncc([N+](=O)[O-])n1CCO [METRONIDAZOLE],Activity,Trichomonas vaginalis [1],100%
COc1c2c(cc3c1C(=O)O[C@H]1[C@@H]3[C@H]3C(=C[C@@H]1O)CCN3C)OCO2 [CANDIMINE],Activity,Trichomonas vaginalis [2],Active
same,growth inhibition (GI),Trichomonas vaginalis [3],Active
same,growth inhibition (GI),Trichomonas vaginalis [4],Active
same,growth inhibition (GI),Trichomonas vaginalis [5],inactive
same,growth inhibition (GI),Trichomonas vaginalis [6],inactive
same,Activity,Trichomonas vaginalis [7],Active
same,Activity,Trichomonas vaginalis [8],Active
same,Activity,Trichomonas vaginalis [9],tde
same,Activity,Trichomonas vaginalis [10],Active
same,Activity,Trichomonas vaginalis [11],Active
same,Activity,Trichomonas vaginalis [12],Active
same,Activity,Trichomonas vaginalis [13],Active
same,Activity,Trichomonas vaginalis [14],Active
same,Activity,Trichomonas vaginalis [15],Active
same,Activity,Trichomonas vaginalis [16],Active
same,Activity,Trichomonas vaginalis [17],inactive
same,Activity,Trichomonas vaginalis [18],inactive
same,Activity,Trichomonas vaginalis [19],inactive
same,Activity,Trichomonas vaginalis [20],Active
same,Activity,Trichomonas vaginalis [21],inactive
same,Activity,Trichomonas vaginalis [22],Active
same,Activity,Trichomonas vaginalis [23],34.39%
same,Activity,Trichomonas vaginalis [24],19.89%
same,Activity,Trichomonas vaginalis [25],44.2%
same,Activity,Trichomonas vaginalis [26],22.66%
same,Activity,Trichomonas vaginalis [27],19.49%
same,Activity,Trichomonas vaginalis [28],58.97%
same,Activity,Trichomonas vaginalis [29],Active
same,Activity,Trichomonas vaginalis [30],inactive
same,Activity,Trichomonas vaginalis [31],inactive
same,Activity,Trichomonas vaginalis [32],inactive
same,Activity,Trichomonas vaginalis [33],inactive
